Assay outcomes from PubChem BioAssay.
An excerpt weighted towards active compounds, which were near 3.7% of everything screened.
KCNK9 block – human KCNK9 channel inhibition | 310,000 tested, 1.2% active | B-score at 10 µM | HEK293 KCNK9, FluxOR thallium flux fluorescence; stronger effect = lower value;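 active means ratio B-score over 3 SD below the library mean, with starting fluorescence within 5 SD of its mean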;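 further: negative B-score means less thallium flux so channel inhibition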
KCNQ1 act – potentiators or activators of human KCNQ1 potassium channel; P51787; CHO-K1 KCNQ1, thallium flux FluxOR fluorescence; stronger effect = higher value; B-score at 10 µM; 310,000 tested, 0.35% active;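 active means fluorescence ratio B-score, a plate-corrected score, at least three library SD, with initial intensity B-score within 5 SD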
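Assay system: stable KCNQ1 CHO-K1 line; medium: assay buffer, equal DMSO in all wells; timing: 90 min dye loading and 20 min compound exposure, both at room temperature; technique: kinetic FluxOR thallium fluorescence, 10-s 1-Hz baseline, 110-s post-stimulus read; read-out basis: B score of baseline-normalized fluorescence ratio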
hERG protect – hERG (human) protection from proarrhythmic block; Q12809; CHO-hERG, FluxOR thallium flux, dofetilide IC70 present; activation (rescue from dofetilide block), less the hit threshold, % at 10 µM; 310,000 tested, 0.51% active;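 active means activation above the mean of controls blocked by dofetilide plus 5 SD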;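 further: thallium influx through hERG after potassium depolarization seen as dye fluorescence rise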
Kir21 block – inhibitors of mouse Kir2.1 inward-rectifier potassium channel; P35561; HEK293-Kir2.1, FluxOR thallium flux fluorescence; stronger effect = lower value; B-score at 10 µM; 310,000 tested, 0.85% active;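 active means fluorescence ratio B-score at or below minus 3 SD of library scores, with starting-brightness B-score within 2 SD, cut at about -4.2 in these data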;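 further: channel flux triggered by added potassium and thallium sulfate stimulus; B-score of peak minus minimum fluorescence over baseline after thallium stimulus; more negative B-score means stronger Kir2.1 block with less thallium influx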
KCNK3 block – human KCNK3 channel inhibition, primary screen; O14649; CHO-KCNK3 thallium flux, FluxOR fluorescence; stronger effect = lower value; B-score at 10 µM; 340,000 tested, 0.84% active;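 active means B-score under library mean minus 4 SD, starting fluorescence ratio at most library mean plus 5 SD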;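 further: more negative B-score means stronger inhibition of thallium flux through KCNK3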
Target sequence (O14649 whole entry, looked up): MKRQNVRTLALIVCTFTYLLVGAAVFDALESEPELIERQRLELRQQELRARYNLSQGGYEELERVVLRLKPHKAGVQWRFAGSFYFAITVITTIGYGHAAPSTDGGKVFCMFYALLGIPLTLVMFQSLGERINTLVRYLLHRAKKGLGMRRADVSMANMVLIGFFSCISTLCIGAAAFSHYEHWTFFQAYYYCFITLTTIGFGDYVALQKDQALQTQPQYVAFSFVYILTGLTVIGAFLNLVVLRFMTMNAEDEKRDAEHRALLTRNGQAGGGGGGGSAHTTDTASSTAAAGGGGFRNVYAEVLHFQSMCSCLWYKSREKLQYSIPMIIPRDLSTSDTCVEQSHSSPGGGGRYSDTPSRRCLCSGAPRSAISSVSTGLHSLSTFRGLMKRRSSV
KCNQ1 block – inhibitors of human KCNQ1 potassium channel. P51787. 310,000 tested, 1.3% active. AID 2642. B-score at 10 µM. CHO-K1 KCNQ1, FluxOR thallium flux fluorescence; stronger effect = higher value;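 active means compounds whose thallium flux B-score, printed positive for inhibition, exceeds three library SD while starting fluorescence stays within three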;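 further: channel opened by potassium depolarization with thallium stimulus after 20 min compound exposure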
Numbers without * were called inactive.

Screening COc1ccc(-c2csc3ncnc(N4CCN(S(=O)(=O)c5cccc(C(F)(F)F)c5)CC4)c23)cc1 returned KCNK9 block -7.1*, KCNQ1 act inactive, hERG protect -12, Kir21 block 1.6, KCNK3 block inactive and KCNQ1 block inactive.
`O=S(=O)(CCNCc1ccco1)NC1CCCCC1` gave KCNK3 block inactive.
`CC(NC(=O)Nc1ccc(Cl)cc1)C1CCCO1` (stereo unspecified) gave KCNK9 block inactive, KCNQ1 act inactive, hERG protect -3, Kir21 block -0.34, KCNK3 block inactive and KCNQ1 block inactive.
Screening O=C1c2cccc3c([N+](=O)[O-])ccc(c23)C(=O)N1c1ccccn1 returned KCNK9 block -6.6*, KCNQ1 act inactive, hERG protect -14, Kir21 block -2.5, KCNK3 block inactive and KCNQ1 block inactive.
CCc1ccc(-c2cc(C)no2)cc1S(=O)(=O)N1CCN(c2ccc(F)cc2)CC1 was read as KCNK9 block inactive, KCNQ1 act inactive, hERG protect -13, Kir21 block -0.95, KCNK3 block inactive and KCNQ1 block inactive.
For c1ccc(-c2nnc3ccc(N4CCCC4)nn23)cc1 the results were KCNK9 block inactive, KCNQ1 act inactive, hERG protect -9, Kir21 block -0.63, KCNK3 block inactive and KCNQ1 block inactive.
Screening CN(Cc1ccccc1N1CCCC1)C(=O)c1cc2cc(Cl)ccc2o1 returned KCNK3 block -9.5*.
For CCOC(=O)N1CCC(n2c(SCC(=O)NCc3ccccc3)nc3ccccc3c2=O)CC1 the results were KCNK9 block inactive, KCNQ1 act inactive, hERG protect -15, Kir21 block -1.3, KCNK3 block inactive and KCNQ1 block inactive.
For CC(=O)Nc1ccc(NC(=O)CSc2ncc(C(=O)Nc3ccccc3)c(=O)n2C)cc1 the results were KCNK9 block inactive, KCNQ1 act inactive, hERG protect -12, Kir21 block -0.99, KCNK3 block inactive and KCNQ1 block 7*.
Screening Brc1cccc(OCCN2CCCCC2)c1 returned KCNK9 block inactive, KCNQ1 act inactive, hERG protect -5, Kir21 block 0.18, KCNK3 block inactive and KCNQ1 block inactive.
For CS(=O)(=O)C1=NSC2=NC(=O)/C(=C\c3cccn3-c3ccccc3Cl)C(=N)N21 the results were KCNK9 block inactive, KCNQ1 act inactive, hERG protect -36, Kir21 block 2.7, KCNK3 block inactive and KCNQ1 block 10*.
COc1ccccc1C(=O)OCC(=O)NC(=O)NCc1ccccc1 was read as KCNK9 block inactive, KCNQ1 act inactive, hERG protect -6, Kir21 block -0.9, KCNK3 block inactive and KCNQ1 block inactive.
`N=c1c2c(ncn1CCCO)Oc1ccc3ccccc3c1C2c1ccccc1` (stereo unspecified) gave KCNK9 block inactive, KCNQ1 act inactive, hERG protect -11, Kir21 block -4.2*, KCNK3 block inactive and KCNQ1 block inactive.
Screening CCOc1cccc(CN(C)CC2CCCN(CCc3ccc(Cl)cc3)C2)c1O (stereo unspecified) returned KCNK9 block inactive, KCNQ1 act inactive, hERG protect -5, Kir21 block -7.3*, KCNK3 block inactive and KCNQ1 block inactive.
`CCN1C(=O)/C(=C\c2ccco2)C(C(=O)OC)=C1C` gave KCNK9 block inactive, KCNQ1 act inactive, hERG protect -9, Kir21 block -0.32, KCNK3 block inactive and KCNQ1 block inactive.
Screening COc1ccc(-c2cccc(CCC(=O)N3CCN(c4cc(C)ccc4C)CC3)c2)cc1 returned KCNK3 block inactive.
Screening Cc1cc(Oc2ccc(C)c(Cl)c2)nc(SCC(=O)c2ccccc2)n1 returned KCNK9 block -7.2*, KCNQ1 act inactive, hERG protect -2, Kir21 block -2.4, KCNK3 block inactive and KCNQ1 block inactive.
`COc1ccc(OCC(O)CNCCOc2ccccc2OC)c(C(C)(C)C)c1` (stereo unspecified) gave KCNK9 block inactive, KCNQ1 act inactive, hERG protect -15, Kir21 block -3.5, KCNK3 block inactive and KCNQ1 block inactive.
COc1ccc(C(=O)N2CCCC(C(=O)N3CCN(c4ccccc4)CC3)C2)cc1 (stereo unspecified) was read as KCNK9 block inactive, KCNQ1 act inactive, hERG protect -6, Kir21 block -0.94, KCNK3 block inactive and KCNQ1 block inactive.
Screening O=C1CC(c2ccccc2)Sc2nc3ccccc3n21 (stereo unspecified) returned KCNK9 block inactive, KCNQ1 act inactive, hERG protect 42*, Kir21 block -2.2, KCNK3 block inactive and KCNQ1 block inactive.
COc1ccc(C)cc1NC(=O)CNC(=O)[C@@H]1Cc2ccccc2CN1 was read as KCNK9 block inactive, KCNQ1 act inactive, hERG protect -7, Kir21 block 0.22, KCNK3 block inactive and KCNQ1 block inactive.
`COc1ccc(CCN2CC34C=CC(O3)C(C(=O)NCc3ccccc3Cl)C4C2=O)cc1OC` (stereo unspecified) gave KCNK9 block inactive, KCNQ1 act inactive, hERG protect 4.7*, Kir21 block -0.03, KCNK3 block inactive and KCNQ1 block inactive.
`COc1cc(C)c(CN2CCN(S(=O)(=O)c3ccc(Cl)s3)CC2)cc1OC` gave KCNK3 block inactive.
COc1cccc(CC2(CO)CCCN(Cc3c(C)cc(C)cc3-n3cccn3)C2)c1 (stereo unspecified) was read as KCNK9 block inactive, KCNQ1 act inactive, hERG protect -26, Kir21 block -5.4*, KCNK3 block inactive and KCNQ1 block inactive.
CCOC(=O)c1cc(C(=O)NN)c(C)nc1C was read as KCNK9 block inactive, KCNQ1 act inactive, hERG protect -8, Kir21 block 1.6, KCNK3 block inactive and KCNQ1 block inactive.
Cc1nn(-c2ccccn2)c2c1C(c1c(F)cccc1Cl)C1=C(N2)c2ccccc2C1=O (stereo unspecified) was read as KCNK9 block -6.9*, KCNQ1 act inactive, hERG protect -10, Kir21 block -1.4 and KCNQ1 block inactive.
Screening O=C(NCCS(=O)(=O)N1CCN(c2cccc(Cl)c2)CC1)c1cc(=O)c2ccccc2o1 returned KCNK9 block inactive, KCNQ1 act inactive, hERG protect -11, Kir21 block -0.39, KCNK3 block inactive and KCNQ1 block inactive.
`COc1ccc(/C=N/NC(=O)C(=O)/C=C2\NC3(CCCC3)Cc3ccccc32)cc1` gave KCNK9 block -6.6*, KCNQ1 act inactive, hERG protect -6, Kir21 block 0.87, KCNK3 block inactive and KCNQ1 block inactive.
Screening Oc1c(Br)cc(Br)cc1/C=N/c1nccs1 returned KCNK3 block inactive.
